Results on 51 compounds are retold here after ChEMBL document CHEMBL3739299, “8-Hydroxyquinoline-based inhibitors of the Rce1 protease disrupt Ras membrane localization in human cells” (Bioorg Med Chem, 2016).

The target of series [1] is T1, CAAX prenyl protease 2 (Homo sapiens) (UniProt Q9Y256).
T1 sequence (whole entry): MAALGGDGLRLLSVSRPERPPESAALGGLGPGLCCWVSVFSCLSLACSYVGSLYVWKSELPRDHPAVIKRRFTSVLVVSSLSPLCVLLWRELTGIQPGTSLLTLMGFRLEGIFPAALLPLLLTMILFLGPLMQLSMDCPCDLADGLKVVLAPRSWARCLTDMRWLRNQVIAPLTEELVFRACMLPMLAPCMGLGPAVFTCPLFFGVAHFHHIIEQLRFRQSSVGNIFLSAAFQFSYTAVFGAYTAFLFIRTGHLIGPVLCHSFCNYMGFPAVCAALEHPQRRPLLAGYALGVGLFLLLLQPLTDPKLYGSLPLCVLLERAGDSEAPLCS
As to the kind of experiment: Inhibition of human Rce1-mediated CaaX protease activity using […] and […] as substrate assessed as residual activity at 10 uM measured every 30 to 60 seconds for 60 mins. In outline:
(§1)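 Membranes from yeast SM3614 (ste24 rce1 null) overexpressing human Rce1, 0.25 mg/mL final in 200 mM Tris pH 7.5, 200 mM NaCl, 1 mg/mL BSA. […] Reaction started with 20 μM ABZ-KSKTKC(farnesyl)QLIM. Fluorescence (ex 320/em 420) read every 30–60 s for 60 min at 30 °C. Initial velocities trypsin-normalised; activity given as % of DMSO control.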

In a further series the target is T2, CAAX prenyl protease 2 (Homo sapiens, UniProt Q9Y256).
T2 sequence (Q9Y256 whole entry): T1 sequence (whole entry)
As to the kind of experiment: Inhibition of human Rce1-mediated CaaX protease activity using ABZ-KSKTKC(farnesyl)QIIM and ABZ-KSKTKC(farnesyl)VIQI as substrate assessed as residual activity measured every 30 to 60 seconds for 60 mins. In outline:
as §1

Series [2] can be described thus: Cytotoxicity against human HCT116 cells assessed as cell death at 25 uM after 20 hrs by celltiter blue assay (reference value: 0.4%). It is filed as cell-based. Particulars: hct-116, 20 h. A digest of the protocol:
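HCT-116 cells grown in DMEM with 10% FBS and 1% NEAA at 37 °C, 5% CO2, seeded 7 × 10^3 per well, exposed 20 h to 25 μM compound (0.4% DMSO vehicle; untreated control). CellTiter-Blue added for 4 h, fluorescence read at 560/590 nm. Values relative to untreated cells, mean of three independent experiments with SEM.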

The target in series [3] is T3, CAAX prenyl protease 1 homolog (Homo sapiens) (UniProt O75844).
T3 sequence (whole entry): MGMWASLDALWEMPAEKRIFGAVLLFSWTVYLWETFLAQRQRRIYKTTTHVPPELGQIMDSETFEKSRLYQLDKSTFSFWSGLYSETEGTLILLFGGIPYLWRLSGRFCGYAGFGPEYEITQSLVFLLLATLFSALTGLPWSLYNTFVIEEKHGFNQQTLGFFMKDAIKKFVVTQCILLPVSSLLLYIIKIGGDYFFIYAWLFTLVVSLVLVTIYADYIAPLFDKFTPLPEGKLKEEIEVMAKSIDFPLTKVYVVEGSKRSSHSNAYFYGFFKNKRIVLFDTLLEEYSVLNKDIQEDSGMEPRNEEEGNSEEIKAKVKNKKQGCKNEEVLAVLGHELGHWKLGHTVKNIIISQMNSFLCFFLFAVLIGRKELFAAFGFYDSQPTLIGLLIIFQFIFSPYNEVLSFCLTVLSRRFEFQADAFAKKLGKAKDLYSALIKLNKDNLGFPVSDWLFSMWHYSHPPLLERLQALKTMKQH
As to the kind of experiment: Inhibition of human FACE1-mediated CaaX protease activity at 10 uM measured every 30 to 60 seconds for 60 mins. A digest of the protocol:
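Human Ste24 overexpressed in yeast strain SM3614 (ste24 rce1 null); membranes 0.25 mg/mL final in 200 mM Tris pH 7.5, 200 mM NaCl, 1 mg/mL BSA. Pretreated 15 min at 30 °C with 10 μM compound in duplicate, then 20 μM ABZ-KSKTKC(farnesyl)VIQL substrate added. Fluorescence (ex 320/em 420) read every 30–60 s for 60 min at 30 °C. Initial velocities normalised via trypsin-digest maximum fluorescence and expressed as % of DMSO control. SD shown.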

The source made the active and inactive calls. The rule behind the calls is not given here. A value given as a limit tells only on which side of the number the result lay.

The term IC50 denotes the concentration that inhibits the measured activity by half. In the case of `O=C(O)c1ccc(NC(c2ccc3ccccc3c2O)c2c(F)cc(Br)cc2F)cc1` (centres undefined), the Activity in series [1] worked out at 21%. In addition, the IC50 at CAAX prenyl protease 2 came out at 3.8 µM. In addition, in series [2], the Cell death is less than 10%. The inhibition result in series [3] is “inactive”.
Turning to `N#Cc1ccc(C(Nc2ccc(C(=O)O)cc2)c2ccc3cccnc3c2O)cc1` (centres undefined), the Activity in series [1] was 76%. Moreover, the IC50 at CAAX prenyl protease 2 was 16 µM. Further, the inhibition result in series [3] was “inactive”.
Regarding `O=C(O)c1ccc(NC(c2ccccc2)c2ccc3cccnc3c2O)cc1` (centres undefined), the Activity in series [1] is 25%. For the same compound, the IC50 at CAAX prenyl protease 2 turned out to be 6.9 µM. Besides, the Cell death in series [2] is given as less than 10%. The inhibition result in series [3] was “inactive”.
Turning to `Cc1ccc(NC(c2ccccc2)c2ccc3cccnc3c2O)cc1` (centres undefined), the Activity in series [1] is 54%. In addition, the half-maximal inhibitory concentration (IC50) at CAAX prenyl protease 2 was found to be 8.8 µM. Also, in series [3], the inhibition entry was “inactive”.
As to `Oc1c(C(Nc2nc3ccccc3s2)c2ccccc2)ccc2cccnc12` (centres undefined), the Activity in series [1] was 83%. Also, in series [2], the Cell death is less than 10%.
Take `O=C(O)c1ccc(NC(c2ccc3cccnc3c2O)C2CCCCC2)cc1` (centres undefined): in series [1], the Activity was found to be 34%. Besides, the IC50 on CAAX prenyl protease 2 was determined as 9.8 µM. For the same compound, in series [2], the Cell death was less than 10%. Besides, the inhibition entry in series [3] was “inactive”.
Consider `Oc1c(C(Nc2ccccc2)C2CCCCC2)ccc2cccnc12` (centres undefined), for which, in series [1], the Activity stood at 59%. Further, in series [2], the Cell death is recorded as less than 10%.
On the same counts, the results for `O=C(NC(c1ccccc1)c1ccc2cccnc2c1O)c1ccccc1` (centres undefined) are 81% and less than 10%.
As to `O=C(O)c1ccc(NC(c2cccnc2)c2ccc3cccnc3c2O)cc1` (centres undefined), the Activity in series [1] was 70%. Besides, the IC50 at CAAX prenyl protease 2 amounted to 14 µM. In addition, in series [3], the inhibition entry is “inactive”.
For the compound `O=C(O)c1ccc(NC(c2ccc(Br)cc2)c2ccc(Br)cc2)cc1`, the Activity in series [1] worked out at 83%.
Take `Oc1c(C(Nc2ccccc2)c2ccccc2)cc(Br)c2ccccc12` (centres undefined): in series [1], the Activity amounted to 27%. Also, the IC50 on CAAX prenyl protease 2 turned out to be 5.4 µM. Also, the Cell death in series [2] was less than 10%. In addition, in series [3], the inhibition result was “inactive”.
In the case of `Oc1c(C(Nc2ccccc2)c2ccccc2)cc(Br)c2cccnc12` (centres undefined), the Activity in series [1] was 73%.
As to `CCOC(=O)c1ccc(NC(c2ccc(F)cc2)c2ccc3cccnc3c2O)cc1` (centres undefined), the Activity in series [1] stood at 63%. The Cell death in series [2] is reported as less than 10%.
On to `c1ccc(NC(c2ccccc2)c2ccc3cccnc3c2)cc1` (centres undefined), for which the Activity in series [1] came to 82%.
Take `O=C(Nc1ccccc1)c1ccc(NC(c2ccccc2)c2ccccc2)cc1`: the Activity in series [1] is 78%.
As for `Oc1c(C(Nc2ccccc2)c2c(F)cc(Br)cc2F)ccc2cccnc12` (centres undefined), the Activity in series [1] was determined as 76%. The Cell death in series [2] is given as less than 10%.
The matching figures for `Oc1c(CNc2ccccc2)ccc2cccnc12`: 82% and less than 10%.
As for `O=C(Nc1ccccc1)c1ccc(NC(c2ccccc2)c2ccc(Br)cc2)cc1` (centres undefined), the Activity in series [1] came out at 78%.
Turning to `O=C(O)c1ccc(NC(c2ccccc2)c2ccc3ccccc3c2O)cc1` (centres undefined), in series [1], the Activity was found to be 19%. The IC50 at CAAX prenyl protease 2 amounted to 4.2 µM. The Cell death in series [2] is on record as less than 10%. Besides, the inhibition result in series [3] is “inactive”.
Consider `Oc1ccc2ccccc2c1C(Nc1ccccc1)c1ccccc1` (centres undefined), for which the Activity in series [1] was 59%. The Cell death in series [2] is less than 10%.
The matching figures for `CCOC(=O)c1ccc(NC(c2ccc(C(F)(F)F)cc2)c2ccc3cccnc3c2O)cc1` (centres undefined): 89% and less than 10%.
The matching figures for `Oc1c(C(/N=C/c2ccccc2)c2ccccc2)ccc2cccnc12` (centres undefined): 73% and less than 10%.
On the same counts, the results for `O=[N+]([O-])c1ccc(NC(c2ccc(Br)cc2)c2ccc3cccnc3c2O)cc1` (centres undefined) are 64% and less than 10%.
As for `COC(=O)c1ccc(NC(c2ccccc2)c2ccc3cccnc3c2OC)cc1` (centres undefined), the Activity in series [1] came to 65%. Moreover, in series [2], the Cell death is on record as less than 10%.
Regarding `O=C(O)c1cccc(NC(=O)c2ccc(NC(c3ccccc3)c3ccccc3)cc2)c1`, the Activity in series [1] turned out to be 72%.
Same read-out and setting: next, `c1ccc(NC(c2ccccc2)c2ccc3ccccc3c2)cc1` (centres undefined): 77%; `O=C(O)c1ccc(NC(c2ccccc2)c2ccc(Br)cc2)cc1` (centres undefined): 86%.
On the same count and under the same terms, to `Oc1c(C(Nc2ccccc2)c2ccccc2)ccc2cc3ccccc3nc12` (centres undefined) belongs 51%.
Regarding `CCOC(=O)c1ccc(NC(c2ccc3cccnc3c2O)C2CCCC2)cc1` (centres undefined), in series [1], the Activity turned out to be 82%. In addition, the Cell death in series [2] is reported as less than 10%.
With `O=C(O)c1ccc2ccc(C(Nc3ccccc3)c3ccccc3)c(O)c2n1` (centres undefined), in series [1], the Activity came out at 77%.
Consider `CCOC(=O)c1ccc(NC(c2ccc(Cl)cc2)c2ccc3cccnc3c2O)cc1` (centres undefined), for which the Activity in series [1] was found to be 71%. In series [2], the Cell death is less than 10%.
Take `O=C(O)c1ccc(NC(c2ccccc2)c2ccccc2)cc1`: the Activity in series [1] is 90%.
Consider `Oc1ccc2ccc(O)c(C(Nc3ccccc3)c3ccccc3)c2c1` (centres undefined), for which the Activity in series [1] is 51%. In series [2], the Cell death is less than 10%.
On the same counts, the results for `N#Cc1ccc(NC(c2ccccc2)c2ccc3cccnc3c2O)cc1` (centres undefined) are 56% and less than 10%.
The matching figures for `O=C(O)c1ccc(NC(c2ccc3cccnc3c2O)c2c(F)cc(Br)cc2F)cc1` (centres undefined): 64% and less than 10%.
For `Oc1c(C(Nc2ccccc2)c2ccccc2)ccc2ccccc12` (centres undefined), the Activity in series [1] stood at 17%. At CAAX prenyl protease 2, the IC50 was 4.9 µM. In addition, in series [2], the Cell death was less than 10%. Moreover, in series [3], the inhibition result was “inactive”.
With `CCOC(=O)c1ccc(NC(c2ccccc2)c2ccc(Br)cc2)cc1` (centres undefined), in series [1], the Activity is 79%.
`O=[N+]([O-])c1ccc(C(Nc2ccccc2)c2ccc3cccnc3c2O)cc1` (centres undefined): the Activity in series [1] was determined as 85%. Moreover, the IC50 at CAAX prenyl protease 2 turned out to be 11 µM. In addition, the inhibition result in series [3] is “inactive”.
With `Cc1ccc2ccc(C(Nc3ccccc3)c3ccccc3)c(O)c2n1` (centres undefined), the Activity in series [1] came out at 83%.
Same read-out and setting: next, `N#Cc1ccc2ccc(C(Nc3ccccc3)c3ccccc3)c(O)c2n1` (centres undefined): 83%.
In the case of `CCOC(=O)c1ccc(NC(c2ccccc2)c2ccccc2)cc1`, the Activity in series [1] was found to be 82%. The Cell death in series [2] is less than 10%.
Turning to `O=C(Nc1ccc2ccccc2c1)c1ccc(NC(c2ccccc2)c2ccccc2)cc1`, the Activity in series [1] turned out to be 89%.
As to `Cc1ccc(C(Nc2ccc(C(=O)O)cc2)c2ccc3cccnc3c2O)cc1` (centres undefined), the Activity in series [1] stood at 32%. Moreover, on CAAX prenyl protease 2, the IC50 turned out to be 7.1 µM. Further, in series [3], the inhibition result is “inactive”.
The matching figures for `O=C(O)c1ccc(NC(c2ccccn2)c2ccc3cccnc3c2O)cc1` (centres undefined): 90%, 38 µM and “inactive”.
`CCOC(=O)c1ccc(NC(c2ccc(Br)cc2)c2ccc(Br)cc2)cc1`: the Activity in series [1] was found to be 83%.
In the case of `Oc1c(C(Nc2ccccc2)c2ccccc2)cc(Cl)c2cccnc12` (centres undefined), the Activity in series [1] was 68%.
Same read-out and setting: to `CCCCCCCCOc1ccc(C(Nc2ccccc2)c2ccc3cccnc3c2O)cc1` (centres undefined) belongs 89%.
On the same count and under the same terms, to `O=C(Nc1ccccc1)c1ccc(NC(c2ccc(Br)cc2)c2ccc(Br)cc2)cc1` belongs 80%; to `O=C(OCc1ccccc1)c1ccc2ccc(C(Nc3ccccc3)c3ccccc3)c(O)c2n1` (centres undefined), 75%; to `C[C@@H](N[C@H](c1ccccc1)c1c(O)ccc2ccccc12)c1ccccc1`, 63%.
`CCOC(=O)c1ccc(NC(c2ccccc2)c2ccc3cccnc3c2O)cc1` (centres undefined): the Activity in series [1] was 52%. In series [2], the Cell death is given as less than 10%.
